Laboratory results from ChEMBL document CHEMBL5131404, “Lipophilic quinolone derivatives: Synthesis and in vitro antibacterial evaluation” (2022).
Values after ≈ are worked out from the molar mass of the structure shown.

Key:
Assay type in all cases: functional
Escherichia coli [1] = test: Antibacterial activity against Escherichia coli ATCC 35218
In short: (§1)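 Broth microdilution MIC following CLSI guidelines. Strains were grown on Mueller-Hinton agar beforehand. The MIC is the lowest compound concentration that inhibits bacterial growth, determined at least three times in independent experiments.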

Neisseria gonorrhoeae [2] = test: Antibacterial activity against Neisseria gonorrhoeae ATCC 19424
In short: (§2)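 Agar dilution MIC. Strains were cultured on GC agar with 2% v/v Vitox and 1% haemoglobin. Suspensions of 10^5 CFU/mL were spotted in duplicate onto the same supplemented GC agar containing various compound concentrations, then incubated 24-48 h at 37°C in 5% CO2. The MIC is the lowest concentration inhibiting growth, from at least three independent experiments.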

Streptococcus pneumoniae = test: Antibacterial activity against Streptococcus pneumoniae ATCC 49169; in short: as §1
Staphylococcus aureus [3] = test: Antibacterial activity against Staphylococcus aureus ATCC 29213; in short: as §1
Staphylococcus aureus [4] = test: Antibacterial activity against methicillin-resistant Staphylococcus aureus 197
In short: (§3)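 Strains grown on Mueller-Hinton agar. MIC by broth microdilution following CLSI guidelines, taken as the lowest concentration inhibiting bacterial growth. Determined at least three times in independent experiments.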

Acinetobacter baumannii [5] = test: Antibacterial activity against Acinetobacter baumannii ATCC 19606; in short: as §1
Acinetobacter baumannii [6] = test: Antibacterial activity against Acinetobacter baumannii 139; in short: as §1
Acinetobacter baumannii [7] = test: Antibacterial activity against Acinetobacter baumannii 140; in short: as §1
Escherichia coli [8] = test: Antibacterial activity against Escherichia coli 202; in short: as §1
Escherichia coli [9] = test: Antibacterial activity against Escherichia coli 203; in short: as §1
Pseudomonas aeruginosa [10] = test: Antibacterial activity against Pseudomonas aeruginosa ATCC 27853; in short: as §1
Pseudomonas aeruginosa [11] = test: Antibacterial activity against Pseudomonas aeruginosa 142; in short: as §1
Pseudomonas aeruginosa [12] = test: Antibacterial activity against Pseudomonas aeruginosa 143; in short: as §1
Staphylococcus aureus [13] = test: Antibacterial activity against methicillin-resistant Staphylococcus aureus 196; in short: as §3
Neisseria gonorrhoeae [14] = test: Antibacterial activity against Neisseria gonorrhoeae WHO K; in short: as §2
Neisseria gonorrhoeae [15] = test: Antibacterial activity against Neisseria gonorrhoeae WHO G; in short: as §2
Neisseria gonorrhoeae [16] = test: Antibacterial activity against Neisseria gonorrhoeae Barla194; in short: as §2
Neisseria gonorrhoeae [17] = test: Antibacterial activity against Neisseria gonorrhoeae WHO Q; in short: as §2
Neisseria gonorrhoeae [18] = test: Antibacterial activity against Neisseria gonorrhoeae WHO O; in short: as §2
Neisseria gonorrhoeae [19] = test: Antibacterial activity against Neisseria gonorrhoeae WHO M
In short: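 Agar dilution on GC agar base with 2% v/v Vitox and 1% haemoglobin containing graded compound concentrations. Suspensions at 10^5 CFU/mL spotted in duplicate. Incubation 24-48h, 37°C, 5% CO2. MIC taken as the lowest concentration inhibiting growth, determined at least three times in independent experiments.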

Neisseria gonorrhoeae [20] = test: Antibacterial activity against Neisseria gonorrhoeae WHO E; in short: as §2
Neisseria gonorrhoeae [21] = test: Antibacterial activity against Neisseria gonorrhoeae WHO C; in short: as §2
Neisseria gonorrhoeae [22] = test: Antibacterial activity against Neisseria gonorrhoeae WHO B; in short: as §2
Neisseria gonorrhoeae [23] = test: Antibacterial activity against Neisseria gonorrhoeae WHO A; in short: as §2
Neisseria gonorrhoeae [24] = test: Antibacterial activity against Neisseria gonorrhoeae WHO Z; in short: as §2

Structure (SMILES)	MIC (Escherichia coli [1]) [µg/mL]	MIC (Neisseria gonorrhoeae [2]) [µg/mL]	MIC (Streptococcus pneumoniae) [µg/mL]	MIC (Staphylococcus aureus [3]) [µg/mL]	MIC (Staphylococcus aureus [4]) [µg/mL]	MIC (Acinetobacter baumannii [5]) [µg/mL]	MIC (Acinetobacter baumannii [6]) [µg/mL]	MIC (Acinetobacter baumannii [7]) [µg/mL]	MIC (Escherichia coli [8]) [µg/mL]	MIC (Escherichia coli [9]) [µg/mL]	MIC (Pseudomonas aeruginosa [10]) [µg/mL]	MIC (Pseudomonas aeruginosa [11]) [µg/mL]	MIC (Pseudomonas aeruginosa [12]) [µg/mL]	MIC (Staphylococcus aureus [13]) [µg/mL]	also measured
CCCCC(CC)CN1CCN(c2c(F)cc3c(=O)c(C(=O)O)cn(C4CC4)c3c2OC)CC1 (stereo not given)	≥ 64	> 32	2 (≈ 4.22 µM)	32 (≈ 67.6 µM)											
CCCCCCCN1CCN(c2c(F)cc3c(=O)c(C(=O)O)cn(C4CC4)c3c2OC)CC1	1 (≈ 2.18 µM)	0.25 (≈ 0.544 µM)	4 (≈ 8.7 µM)	1 (≈ 2.18 µM)	8 (≈ 17.4 µM)	8 (≈ 17.4 µM)	4 (≈ 8.7 µM)	64 (≈ 139 µM)	2 (≈ 4.35 µM)	> 64	64 (≈ 139 µM)	> 64	> 64	2 (≈ 4.35 µM)	
CCCCCCCCCCCCN1CCN(c2c(F)cc3c(=O)c(C(=O)O)cn(C4CC4)c3c2OC)CC1	64 (≈ 121 µM)	0.12 (≈ 0.227 µM)	4 (≈ 7.55 µM)	32 (≈ 60.4 µM)	≥ 64	64 (≈ 121 µM)	≥ 64	64 (≈ 121 µM)	32 (≈ 60.4 µM)	> 64	> 64	> 64	> 64	≥ 64	
CCCCCCCC(=O)N1CCN(c2c(F)cc3c(=O)c(C(=O)O)cn(C4CC4)c3c2OC)CC1	≥ 64	1 (≈ 2.05 µM)	0.5 (≈ 1.03 µM)	1 (≈ 2.05 µM)											
CCCCCCCCN1CCN(c2c(F)cc3c(=O)c(C(=O)O)cn(C4CC4)c3c2OC)CC1	≥ 64	0.25 (≈ 0.528 µM)	32 (≈ 67.6 µM)	4 (≈ 8.45 µM)	8 (≈ 16.9 µM)	16 (≈ 33.8 µM)	16 (≈ 33.8 µM)	64 (≈ 135 µM)	2 (≈ 4.22 µM)	> 64	> 64	> 64	> 64	4 (≈ 8.45 µM)	MIC (Neisseria gonorrhoeae [14]): 256 µg/mL (≈ 541 µM); MIC (Neisseria gonorrhoeae [15]): 0.25 µg/mL (≈ 0.528 µM); MIC (Neisseria gonorrhoeae [16]): 128 µg/mL (≈ 270 µM); MIC (Neisseria gonorrhoeae [17]): 0.5 µg/mL (≈ 1.06 µM); MIC (Neisseria gonorrhoeae [18]): 0.03 µg/mL (≈ 0.0633 µM); MIC (Neisseria gonorrhoeae [19]): 16 µg/mL (≈ 33.8 µM); MIC (Neisseria gonorrhoeae [20]): 0.03 µg/mL (≈ 0.0633 µM); MIC (Neisseria gonorrhoeae [21]): 0.5 µg/mL (≈ 1.06 µM); MIC (Neisseria gonorrhoeae [22]): 0.12 µg/mL (≈ 0.253 µM); MIC (Neisseria gonorrhoeae [23]): 0.03 µg/mL (≈ 0.0633 µM); MIC (Neisseria gonorrhoeae [24]): > 32 µg/mL
CCCCCCCCCCCCCCN1CCN(c2c(F)cc3c(=O)c(C(=O)O)cn(C4CC4)c3c2OC)CC1	32 (≈ 57.4 µM)	0.12 (≈ 0.215 µM)	8 (≈ 14.3 µM)	32 (≈ 57.4 µM)	> 64	64 (≈ 115 µM)	≥ 64	≥ 64	64 (≈ 115 µM)	> 64	> 64	> 64	> 64	> 64	
